We go through 25 compounds from ChEMBL document CHEMBL1152204, “Novel potent and highly selective human A(3) adenosine receptor antagonists belonging to the 4-amido-2-arylpyrazolo[3,4-c]quinoline series: molecular docking analysis and pharmacological studies” (Bioorg Med Chem, 2009).

Usually Ki stands for the dissociation constant of the complex between target and ligand, obtained from inhibition or displacement. In general, inhibition refers to the drop in the measured response relative to a control, in per cent. As usually defined, the IC50 is the concentration needed to halve the response being measured.

Test [1] has as its target T1, Adenosine receptor A3 (Homo sapiens, UniProt P0DMS8).
T1 sequence (P0DMS8 whole entry): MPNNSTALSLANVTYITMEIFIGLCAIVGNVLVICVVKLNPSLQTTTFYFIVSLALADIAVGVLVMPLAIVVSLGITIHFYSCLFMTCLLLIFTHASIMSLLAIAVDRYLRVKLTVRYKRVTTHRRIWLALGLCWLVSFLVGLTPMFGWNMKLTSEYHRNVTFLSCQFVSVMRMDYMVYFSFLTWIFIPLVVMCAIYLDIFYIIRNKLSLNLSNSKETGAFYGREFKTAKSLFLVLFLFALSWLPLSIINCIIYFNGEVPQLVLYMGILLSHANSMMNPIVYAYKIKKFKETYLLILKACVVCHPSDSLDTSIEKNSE
Briefly: (§1) Displacement of [125I]AB-MECA from human adenosine A3 receptor expressed in CHO cells by scintillation counting. It counts as cell-based. A digest of the protocol: (§2)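 hA3-CHO membranes (50 µg protein) with 0.5 nM [125I]AB-MECA in 50 mM Tris-HCl, 10 mM MgCl2, 1 mM EDTA, pH 7.4; six to eight ligand concentrations; 120 min at 4 °C. Nonspecific binding: 1 µM AB-MECA. GF/B filtration. Ki by Cheng–Prusoff, means of four assays in duplicate.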
For orientation: Displacement assays read how much labelled ligand stays bound in the presence of the test substance.

In test [2] the target is T2, Adenosine receptor A1 (Homo sapiens) (UniProt P30542).
T2 sequence (whole entry): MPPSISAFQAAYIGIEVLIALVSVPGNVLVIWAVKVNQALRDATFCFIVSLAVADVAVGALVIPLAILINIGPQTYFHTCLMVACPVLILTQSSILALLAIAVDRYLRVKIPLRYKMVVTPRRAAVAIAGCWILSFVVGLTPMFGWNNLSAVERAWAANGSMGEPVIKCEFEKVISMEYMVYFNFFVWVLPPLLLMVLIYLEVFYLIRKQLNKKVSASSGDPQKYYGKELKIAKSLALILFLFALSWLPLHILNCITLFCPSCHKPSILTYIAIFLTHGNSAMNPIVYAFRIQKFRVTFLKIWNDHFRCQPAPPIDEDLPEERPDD
The test can be described thus: Displacement of [3H]DPCPX from human adenosine A1 receptor expressed in CHO cells at 1 uM by scintillation counting. It counts as cell-based. A digest of the protocol:
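hA1-CHO membranes (50 µg protein) with 1 nM [³H]DPCPX in 50 mM Tris-HCl pH 7.4, 120 min at 25 °C; nonspecific binding with 10 µM CHA. GF/B filtration. Ki from six to eight concentrations via Cheng–Prusoff (four duplicate assays); or % inhibition at 1 µM.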

The next test concerns the target Adenosine receptor A2a (Homo sapiens, UniProt P29274). The test can be described thus: Displacement of [3H]ZM241385 from human adenosine A2A receptor expressed in CHO cells at 1 uM by scintillation counting. Type of test: cell-based. A digest of the protocol:
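hA2A-CHO membranes (50 µg protein) with 1 nM [³H]ZM241385 in 50 mM Tris-HCl, 10 mM MgCl2, pH 7.4; 60 min at 4 °C; nonspecific binding with 1 µM ZM241385. GF/B filtration. Ki from six to eight concentrations via Cheng–Prusoff; or % inhibition at 1 µM.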

The target of test [3] is T3, Adenosine receptor A2b (Homo sapiens) (UniProt P29275).
T3 sequence (whole entry): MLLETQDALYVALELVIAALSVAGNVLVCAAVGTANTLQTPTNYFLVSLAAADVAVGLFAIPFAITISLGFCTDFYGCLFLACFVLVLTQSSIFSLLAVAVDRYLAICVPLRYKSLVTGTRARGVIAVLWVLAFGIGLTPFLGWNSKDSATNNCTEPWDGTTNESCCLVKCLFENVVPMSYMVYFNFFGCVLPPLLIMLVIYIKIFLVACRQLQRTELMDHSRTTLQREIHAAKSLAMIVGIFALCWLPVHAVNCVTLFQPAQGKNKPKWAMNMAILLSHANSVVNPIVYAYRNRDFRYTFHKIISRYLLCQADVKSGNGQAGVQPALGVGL
Briefly: Antagonist activity at human adenosine A2B receptor expressed in CHO cells assessed as inhibition of NECA-induced cAMP accumulation at 1 uM. Type of test: functional, cell-based. A digest of the protocol:
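Whole hA2B-CHO cells (1 × 10⁶/assay) in buffered saline, pH 7.4, with 2 IU/ml adenosine deaminase and Ro 20-1724; preincubated 10 min at 37 °C. Stimulated with 200 nM NECA; compound at 1 µM. Stopped with cold 6% TCA, ether-extracted; cAMP by [³H]cAMP competition protein binding; % inhibition reported.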
Background: cAMP levels reflect the balance of adenylyl cyclase and phosphodiesterase activity.

Test [4] concerns the target T4, Adenosine receptor A3 (Rattus norvegicus) (UniProt P28647).
T4 sequence (whole entry): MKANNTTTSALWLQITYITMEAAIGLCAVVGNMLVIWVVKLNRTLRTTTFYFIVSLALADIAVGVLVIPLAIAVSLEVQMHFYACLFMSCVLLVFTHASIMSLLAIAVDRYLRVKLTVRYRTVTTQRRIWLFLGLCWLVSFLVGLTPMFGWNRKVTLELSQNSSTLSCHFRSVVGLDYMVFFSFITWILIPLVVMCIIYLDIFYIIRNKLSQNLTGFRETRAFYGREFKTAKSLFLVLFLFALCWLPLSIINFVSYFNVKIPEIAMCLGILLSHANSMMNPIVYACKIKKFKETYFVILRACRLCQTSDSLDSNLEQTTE
Briefly: Displacement of [125I]AB-MECA from rat adenosine A3 receptor expressed in HEK293 cells at 1 uM by scintillation counting. Type of test: cell-based. A digest of the protocol: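 rA3-HEK293 membranes (10 µg protein) with 0.5 nM [125I]AB-MECA in Tris-HCl/MgCl2/EDTA buffer pH 7.4; 120 min at 25 °C; GF/B filtration and scintillation counting; percent inhibition at 1 µM test compound.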

Test [5] has as its target T1, Adenosine receptor A3. The test can be described thus: Antagonist activity at human adenosine A3 receptor expressed in CHO cells assessed as inhibition of CI-IB-MECA-mediated inhibition of cAMP accumulation by competition protein binding assay. Type of test: functional, cell-based. A digest of the protocol:
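hA3-CHO cells (1 × 10⁶/assay) preincubated 10 min at 37 °C in buffered saline pH 7.4 with adenosine deaminase (2 IU/ml) and Ro 20-1724. cAMP inhibited by 100 nM Cl-IB-MECA; antagonist 1 nM–1 µM. TCA stop, ether extraction, cAMP by [³H]cAMP/adrenal binding-protein competition. IC50 as mean of four experiments.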

In test [6] the target is T5, Adenosine receptor A3 (Homo sapiens) (UniProt P0DMS8).
T5 sequence (whole entry): T1 sequence (P0DMS8 whole entry)
Described as §1. Type of test: cell-based. The arrangement: concentration or dose not given beside the values. The note with it: concentration not given here. A digest of the protocol: as §2

Chain of Adenosine receptor A2a (P29274 whole entry): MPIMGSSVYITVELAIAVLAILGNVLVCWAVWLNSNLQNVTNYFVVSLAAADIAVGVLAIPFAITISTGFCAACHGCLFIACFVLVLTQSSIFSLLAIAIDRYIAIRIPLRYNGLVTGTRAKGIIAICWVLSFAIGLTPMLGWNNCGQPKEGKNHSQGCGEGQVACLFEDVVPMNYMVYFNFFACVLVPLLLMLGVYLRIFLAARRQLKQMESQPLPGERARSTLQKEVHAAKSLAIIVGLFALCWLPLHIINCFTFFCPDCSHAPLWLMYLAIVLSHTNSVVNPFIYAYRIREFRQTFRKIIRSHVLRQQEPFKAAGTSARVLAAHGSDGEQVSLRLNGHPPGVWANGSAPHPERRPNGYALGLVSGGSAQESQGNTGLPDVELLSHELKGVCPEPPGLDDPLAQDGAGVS

`O=C(Nc1nc2ccccc2c2cn(-c3ccccc3)nc12)c1ccc(C(F)(F)F)cc1` yielded an inhibition constant (Ki) at Adenosine receptor A3 [1] of 415 nM. For the same compound, the inhibition in test [2] stood at 10%; at Adenosine receptor A2a, 3%; in test [3], 4%.
For `O=C(Nc1nc2ccccc2c2cn(-c3ccccc3)nc12)c1cscn1`, in that order: 60 nM, 12%, 1% and 2%.
In turn, `O=C(Nc1nc2ccccc2c2cn(-c3ccccc3)nc12)c1ccco1` had an inhibition constant (Ki) on Adenosine receptor A3 [1] of 3.4 nM. For the same compound, the inhibition amounted to 29% in test [4], 34% in test [2], 20% at Adenosine receptor A2a and 3% in test [3]. For the same compound, the half-inhibitory concentration (IC50) on Adenosine receptor A3 [5] is 21 nM.
With `O=C(Nc1nc2ccccc2c2cn(-c3ccccc3)nc12)c1ccsc1`, on Adenosine receptor A3 [1], the affinity corresponds to a Ki of 40 nM. Further, the figures for the inhibition (in test [2]; on Adenosine receptor A2a; in test [3]) were 1%, 2% and 2%, respectively.
Regarding `Cc1ccc(-n2cc3c(n2)c(NC(=O)c2ccccc2)nc2ccccc23)cc1`, on Adenosine receptor A2a, the inhibition worked out at 26%.
With `O=C(c1ccccc1)N(C(=O)c1ccccc1)c1nc2ccccc2c2cn(-c3ccccc3)nc12`, the inhibition (in test [2]; at Adenosine receptor A2a) was 0% in each case.
On Adenosine receptor A3 [1], `O=C(Nc1nc2ccccc2c2cn(-c3ccc(C(F)(F)F)cc3)nc12)c1ccccc1` had an inhibition constant (Ki) of 140 nM. Besides, the inhibition in test [2] came to 10%; at Adenosine receptor A2a, 1%; in test [3], 3%.
At Adenosine receptor A3 [1], `O=C(Nc1nc2ccccc2c2cn(-c3ccccc3)nc12)c1cccs1` had an inhibition constant Ki of 50 nM. The inhibition in test [2] turned out to be 45%; on Adenosine receptor A2a, 1%; in test [3] it was 6%.
On to `Cc1ccc(C(=O)Nc2nc3ccccc3c3cn(-c4ccccc4)nc23)cc1`, for which, at Adenosine receptor A3 [1], the affinity, expressed as Ki, was 11.5 nM. In addition, the inhibition was 7% in test [4], 6% in test [2], 1% at Adenosine receptor A2a and 38% in test [3]. Also, on Adenosine receptor A3 [5], the IC50 came to 54 nM.
Consider `O=c1[nH]c2ccccc2c2cn(-c3ccc(C(F)(F)F)cc3)nc12`, for which, at Adenosine receptor A3 [1], the inhibition constant (Ki) amounted to 480 nM. Also, the inhibition in test [2] worked out at 6%; on Adenosine receptor A2a, 10%; in test [3] it was 5%.
As for `O=C(c1cccc(C(F)(F)F)c1)N(C(=O)c1cccc(C(F)(F)F)c1)c1nc2ccccc2c2cn(-c3ccccc3)nc12`, the inhibition in test [6] is 24%; in test [2] it was 4%; on Adenosine receptor A2a it was 3%; in test [3], 6%.
For the compound `O=C(Nc1nc2ccccc2c2cn(-c3ccc(Cl)cc3)nc12)c1ccco1`, at Adenosine receptor A3 [1], the Ki came out at 11.5 nM. Further, the inhibition worked out at 11% in test [4], 17% in test [2], 1% at Adenosine receptor A2a and 2% in test [3]. The half-inhibitory concentration (IC50) on Adenosine receptor A3 [5] turned out to be 83 nM.
`Nc1nc2ccccc2c2cn(-c3ccc(C(F)(F)F)cc3)nc12`: the inhibition is 11% in test [6], 1% in test [2], 1% on Adenosine receptor A2a and 11% in test [3].
As for `O=C(Nc1nc2ccccc2c2cn(-c3ccccc3)nc12)c1cnccn1`, on Adenosine receptor A3 [1], the affinity, expressed as Ki, was 65 nM. In addition, the inhibition amounted to 6% in test [2], 6% on Adenosine receptor A2a and 2% in test [3].
`O=C(Nc1nc2ccccc2c2cn(-c3ccccc3)nc12)c1ncccn1`: the affinity on Adenosine receptor A3 [1] corresponds to a Ki of 945 nM. For the same compound, the inhibition is 6% in test [2], 2% at Adenosine receptor A2a and 1% in test [3].
As to `O=C(Nc1nc2ccccc2c2cn(-c3ccccc3)nc12)c1cccc(C(F)(F)F)c1`, the inhibition constant Ki at Adenosine receptor A3 [1] came out at 60 nM. The values for the inhibition (in test [2]; at Adenosine receptor A2a; in test [3]) were 23%, 1% and 2%, respectively.
`O=C(Nc1nc2ccccc2c2cn(-c3ccccc3)nc12)c1ccoc1` came in with an inhibitory constant (Ki) on Adenosine receptor A3 [1] of 50 nM. In addition, the inhibition was 9% in test [2], 2% on Adenosine receptor A2a and 5% in test [3].
`Cc1cccc(C(=O)Nc2nc3ccccc3c3cn(-c4ccccc4)nc23)c1`: on Adenosine receptor A3 [1], the Ki was determined as 6.3 nM. For the same compound, the inhibition was 5% in test [4], 20% in test [2], 1% on Adenosine receptor A2a and 35% in test [3]. The 50% inhibitory concentration (IC50) at Adenosine receptor A3 [5] amounted to 26 nM.
In the case of `O=C(Nc1nc2ccccc2c2cn(-c3ccccc3)nc12)c1ccccc1`, the Ki on Adenosine receptor A3 [1] was determined as 2 nM. For the same compound, the inhibition (in test [2]; at Adenosine receptor A2a) was 0% each time.
At Adenosine receptor A3 [1], `O=C(Nc1nc2ccccc2c2cn(-c3ccc(Cl)cc3)nc12)c1ccncc1` had a Ki of 24.7 nM. Further, the inhibition in test [4] is 21%; in test [2], 4%; at Adenosine receptor A2a, 2%; in test [3], 3%. Also, the half-inhibitory concentration (IC50) at Adenosine receptor A3 [5] was 145 nM.
Compound `O=C(Nc1nc2ccccc2c2cn(-c3cccc(C(F)(F)F)c3)nc12)c1ccccc1` had a Ki at Adenosine receptor A3 [1] of 52 nM. The values for the inhibition (in test [2]; at Adenosine receptor A2a; in test [3]) were 13%, 1% and 3%, respectively.
For `O=C(Nc1nc2ccccc2c2cn(-c3ccccc3)nc12)c1ccncn1`, in that order: 210 nM, 9%, 6% and 3%.
Turning to `O=C(Nc1nc2ccccc2c2cn(-c3ccccc3)nc12)c1ccncc1`, the Ki on Adenosine receptor A3 [1] is 5 nM. Besides, the inhibition was determined as 26% in test [4], 8% in test [2], 1% at Adenosine receptor A2a and 1% in test [3]. For the same compound, the half-inhibitory concentration (IC50) at Adenosine receptor A3 [5] is 41 nM.
On to `O=C(Nc1nc2ccccc2c2cn(-c3ccccc3)nc12)c1cccnc1`, for which the affinity at Adenosine receptor A3 [1] corresponds to a Ki of 10.5 nM. In addition, the inhibition in test [4] is 27%; in test [2] it was 26%; at Adenosine receptor A2a, 1%; in test [3], 1%. The IC50 at Adenosine receptor A3 [5] amounted to 76 nM.
As to `O=C(Nc1nc2ccccc2c2cn(-c3ccccc3)nc12)c1ccccn1`, at Adenosine receptor A3 [1], the affinity corresponds to a Ki of 15.5 nM. The inhibition in test [4] came to 23%; in test [2], 3%; on Adenosine receptor A2a it was 9%; in test [3], 15%. Further, on Adenosine receptor A3 [5], the 50% inhibitory concentration (IC50) is 107 nM.
